From publication PMC6624406 (British Journal of Clinical Pharmacology, 2019)

What was measured:
Safety and tolerability = type: in vivo, human; settings: for Participants reporting at least 1 AE: n = 16
How it was run: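 Phase I open-label two-part study in opioid-dependent, HIV-seronegative adults on stable once-daily opioid maintenance, 16 per part. Usual dose alone on day 1, then with test compound 600 mg ER BID on days 2–9, confined day -1 to day 10. Safety assessed by AE reports, vital signs (screening, days 1, 5, 10), ECG/physical exam (screening, day 1, day 10) and clinical labs (days 5, 9).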

HIV‐1 = settings: cited from earlier work
[1] = type: in vivo; settings: human, plasma, oral
[2] = human, in vivo; cited from earlier work
[3] = Part 1, while receiving MET with FTR
[4] = Part 2, while receiving BUP/NLX with FTR

Row | SMILES | Tolerability (Safety and tolerability; FTR 600 mg ER BID coadministered with MET or BUP/NLX) | Participants reporting headache (Safety and tolerability; [3]) [%] | Participants reporting nausea (Safety and tolerability; [3]) [%] | Participants reporting at least 1 AE (Safety and tolerability; Part 1, while receiving MET with FTR 600 mg ER BID) [%] | Participants reporting headache (Safety and tolerability; [4]) [%] | Participants reporting nausea (Safety and tolerability; [4]) [%] | Participants reporting at least 1 AE (Safety and tolerability; Part 2, while receiving BUP/NLX with FTR 600 mg ER BID) [%] | Decline in HIV‐1 RNA (HIV‐1; 8 days of functional FTR monotherapy, FTR 600 mg ER BID) [log10 copies/mL] | Rate of HIV virological suppression (HIV‐1; FTR with an optimized background therapy for 24 and 48 weeks) [%] | AUC [1] [ng·h/mL] | concentration at 12 h ([1]; TMR C12, geometric mean (coefficient of variation [%]), FTR 600 mg ER BID coadministered with BUP/NLX) [ng/mL] | Cmax ([1]; TMR Cmax, geometric mean (coefficient of variation [%]), FTR 600 mg ER BID coadministered with BUP/NLX) [ng/mL] | Accumulation [2] [fold]
1 | COc1cnc(-n2cnc(C)n2)c2c1c(C(=O)C(=O)N1CCN(C(=O)c3ccccc3)CC1)cn2COP(=O)(O)O [FTR, Fostemsavir] | well tolerated | 12.5 | 12.5 | 62.5 | 6.3 | 18.8 | 50.0 | 0.8 | 54 |  |  |  | 
2 | COc1cnc(-n2cnc(C)n2)c2[nH]cc(C(=O)C(=O)N3CCN(C(=O)c4ccccc4)CC3)c12 [TMR, temsavir] |  |  |  |  |  |  |  |  |  | 9760 | 468 | 2050 | < 2
